Data on three compounds can be found in paper PMC6392825 (ChemistryOpen, 2019).

In general, IC50 refers to the midpoint of a concentration-inhibition curve. Usually solubility stands for how much of the substance goes into solution per volume. High values mean a readily soluble substance, low ones a poorly soluble substance.

Series [1] deals with HT‐29. Nature of the series: Cytotoxicity, mitochondrial activity. The conditions noted are these: Homo sapiens, HT-29, 72 h, read-out: IC50 MTT. Format: cell-based. In short, it runs like this: (§1)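 Seeded at 20000 cells/well in DMEM and grown 24 h at 37 °C, 10% CO2. Medium was then replaced with serum-free medium holding test compound (25 mM DMSO stock) at various concentrations for 72 h, in triplicate; doxorubicin was the positive control. MTT (5 mg/mL stock in PBS) added for 2 h, formazan dissolved in DMSO, A570. IC50 derived from % surviving cells, reported as mean ± SD combined with SRB data.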

For series [2], the system named is EA.hy926. Nature of the series: Intracellular ROS assay. The class given is cell-based. The conditions noted are these: Homo sapiens, EA.hy 926, read-out: Intracellular ROS, percentage compared to the untreated control cells (ROS/SRB). In short, it runs like this:
(§2)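 Cells seeded at 20000/well and grown 24 h at 37 °C, 10% CO2, then treated with test compound at 10 and 1 μM in serum-free medium. NAC and doxorubicin served as controls. After a PBS wash, cells were loaded with 20 μM DCFH-DA for 30 min, washed, and held 1 h in phenol red-free DMEM. Fluorescence read at ex 485/em 535 nm and normalized to SRB in the same well. Reported as % of untreated control, n ≥ 3, two-tailed t-test with unequal variances.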

For series [3], the system named is Caco‐2. Nature of the series: Intracellular ROS assay. The conditions noted are these: Homo sapiens, Caco-2, read-out: Intracellular ROS, percentage compared to the untreated control cells (ROS/SRB). The class given is cell-based. In short, it runs like this:
as §2

The test system of series [4] is EA.hy926. The series is described as follows: Cell growth inhibition, protein content. Format: cell-based. The conditions noted are these: Homo sapiens, EA.hy 926, 72 h, read-out: IC50 SRB. In short, it runs like this:
(§3)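 Cell lines from ATCC, grown in DMEM+glutamax with 1% NEAA, 1% P/S and 10% FBS at 37 °C, 10% CO2. Seeded at 20000 cells/well for 24 h, then exposed to test compound (25 mM DMSO stock) for three days. Fixed with cold TCA for 1 h at 4 °C, stained 30 min with 0.4% SRB in 1% acetic acid, dissolved in 10 mM Tris, A490. Triplicate; IC50 given as mean ± SD combined with MTT data (n ≥ 3).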

Series [5] has as its system Caco‐2. Nature of the series: Cell growth inhibition, protein content. The class given is cell-based. To be noted: Homo sapiens, Caco-2, 72 h, read-out: IC50 SRB. In outline: as §3
Series [6] has as its system HepG2, HT‐29, Caco‐2 and EA.hy926. The series is described as follows: Antiproliferative activity, MTT and SRB assays taken together. The class given is cell-based. (In general: Formazan colour is commonly taken as a measure of viable cells.)
Series [7] relates to HT‐29. Nature of the series: Cell growth inhibition, protein content. Format: cell-based. To be noted: Homo sapiens, HT-29, 72 h, read-out: IC50 SRB. In outline: as §3
Series [8] can be described thus: Chemical antioxidant capacity, FRAP assay.
Series [9] concerns Caco‐2. The series is described as follows: Cytotoxicity, mitochondrial activity. The class given is cell-based. To be noted: Homo sapiens, Caco-2, 72 h, read-out: IC50 MTT. In short, it runs like this: as §1
For series [10], the system named is HT‐29. The series is described as follows: Intracellular ROS assay. Format: cell-based. To be noted: for activity at 1 µM / activity at 10 µM: Homo sapiens, HT-29, read-out: Intracellular ROS, percentage compared to the untreated control cells (ROS/SRB). In outline: as §2
Series [11] deals with HepG2. Nature of the series: Cell growth inhibition, protein content. Format: cell-based. To be noted: Homo sapiens, HepG2, 72 h, read-out: IC50 SRB. In short, it runs like this: as §3
Series [12] concerns HepG2. Nature of the series: Cytotoxicity, mitochondrial activity. Format: cell-based. To be noted: Homo sapiens, HepG2, 72 h, read-out: IC50 MTT. In outline:
as §1

In series [13] the test system is EA.hy926. The series is described as follows: Cytotoxicity, mitochondrial activity. Format: cell-based. To be noted: Homo sapiens, EA.hy 926, 72 h, read-out: IC50 MTT. In short, it runs like this: as §1
The nature of series [14]: Water solubility, shake flask method, 0.1 M phosphate buffer pH 6.8. Format: physicochemical. To be noted: 37 °C, pH 6.8, aqueous buffer, thermodynamic from solid.
Series [15] deals with HepG2. The series is described as follows: Intracellular ROS assay. Format: cell-based. The conditions noted are these: for change of intracellular ROS in words: HepG2, vs untreated control, 10 and 1 μM; for activity at 1 µM / activity at 10 µM: Homo sapiens, HepG2, read-out: Intracellular ROS, percentage compared to the untreated control cells (ROS/SRB). In outline: as §2
Series [16] deals with CHO‐K1. Nature of the series: Intracellular ROS assay. The conditions noted are these: CHO‐K1, vs untreated control, 10 and 1 μM. Format: cell-based, Chinese hamster. In outline: as §2

Structures are written as SMILES. Converted amounts (≈) assume the structure as drawn. A value given as a limit tells only on which side of the number the result lay.

As for `COc1cc(/C=C/C(=O)/C=C(O)/C=C/c2ccncc2)ccc1O` [3 c, (1E,4Z,6E)‐5‐Hydroxy‐1‐(4‐hydroxy‐3‐methoxyphenyl)‐7‐(pyridin‐4‐yl)hepta‐1,4,6‐triene‐3‐one], the IC50 turned out to be 4.9 ± 0.3 µM in [1]; 3.7 ± 0.2 µM in [4]; 12 ± 0.7 µM in series [5]; 48.8 ± 1.8 µM in [7]; 7.1 ± 0.4 µM in series [9]; 9.8 ± 0.6 µM in series [11]. Besides, the results for the 50% inhibitory concentration (IC50) in [12] and in series [13] were 3.2 ± 0.8 µM and 6.1 ± 0.1 µM, respectively. Moreover, the activity at 1 µM in series [2] is 100 ± 6.9%; in [3] it was 89.8 ± 3.6%; in series [10] it was 93.4 ± 6.4%; in series [15], 104 ± 13.1%. The activity at 10 µM in series [2] was 95.7 ± 3.5%; in series [3], 99.7 ± 1%; in series [10], 99.8 ± 11.4%; in [15], 128 ± 4.4%. Moreover, the “antiproliferative activity / cell growth inhibition in words” value in [6] is listed as “comparable activity to the commercial doxorubicin drug”. Moreover, the “FRAP (Trolox equivalent per μM)” value in [8] turned out to be 0.56 Trolox equivalent per μM. For the same compound, the “FRAP (curcumin equivalent per μM)” value in series [8] is given as 0.54 curcumin equivalent per μM. In [8], the “antioxidant activity in words, FRAP” value was “comparable to ascorbic acid”. This compound came in with a solubility at 90 min in series [14] of 9 ± 0.6 µM (≈ 2.91 µg/mL). The compound also registered a solubility at 24 h in series [14] of 12.8 ± 1.1 µM (≈ 4.14 µg/mL). In addition, the “change of intracellular ROS in words” value in series [15] is reported as “significantly increased ROS production”.

With `COc1cc(/C=C/c2cc(/C=C/c3cccc4cnccc34)[nH]n2)ccc1O` [4 c, 2‐Methoxy‐4‐{(E)‐2‐[5‐((E)‐2‐(isoquinolin‐5‐yl)vinyl)‐1H‐pyrazol‐3‐yl]vinyl}phenol], the IC50 in [1] is 37.7 ± 1.3 µM; in series [4], more than 75 µM; in series [5], 60.3 ± 3.5 µM; in series [7], more than 75 µM; in series [9] it was 58.7 ± 2 µM; in series [11] it was 28.3 ± 4.7 µM. Besides, the IC50 in series [12] was 6.7 ± 0.4 µM; in [13] it was 38.8 ± 0.4 µM. Moreover, the activity at 1 µM in [2] is 89.9 ± 2.5%; in series [3], 108 ± 18.6%; in series [10], 94.4 ± 3.4%; in [15], 74.7 ± 2.9%. Also, the activity at 10 µM was found to be 99.2 ± 5% in series [2], 102 ± 17.3% in [3], 86.4 ± 8.2% in [10] and 88 ± 10.6% in series [15]. Besides, in series [6], the “antiproliferative activity / cell growth inhibition in words” value is on record as “comparable activity to the commercial doxorubicin drug”. In addition, in series [8], the “FRAP (Trolox equivalent per μM)” value was 0.15 Trolox equivalent per μM. In series [8], the “FRAP (curcumin equivalent per μM)” value is listed as 0.14 curcumin equivalent per μM. Besides, in series [14], the solubility at 90 min was found to be 6.4 ± 0.2 µM (≈ 2.36 µg/mL). The compound also showed a solubility at 24 h in series [14] of 7 ± 0.2 µM (≈ 2.59 µg/mL). For the same compound, the “change of intracellular ROS in words” value in series [15] is recorded as “significantly decreased ROS signal”.

For the compound `COc1cc(/C=C/C(=O)/C=C(O)/C=C/c2ccc[nH]2)ccc1O` [3 f, (1E,4Z,6E)‐5‐Hydroxy‐1‐(4‐hydroxy‐3‐methoxyphenyl)‐7‐(1H‐pyrrol‐2‐yl)hepta‐1,4,6‐trien‐3‐one], the “change of intracellular ROS in words” value was “significantly increased ROS” in [16]; “higher ROS signal” in [10] (HT‐29, vs untreated control, 10 and 1 μM); “significantly increased ROS production” in series [15]. Further, the IC50 was determined as 33.9 ± 0.4 µM in series [1]; 33.8 ± 1.4 µM in series [4]; 15.9 ± 2 µM in [5]; 36.1 ± 2.3 µM in series [7]; 17.1 ± 0.4 µM in series [9]; 7.1 ± 0.2 µM in [11]. Besides, the IC50 in series [12] worked out at 31.7 ± 0.6 µM; in series [13], 45.6 ± 0.9 µM. Further, the activity at 1 µM is 125 ± 9.7% in series [2], 125 ± 3.5% in series [3], 117 ± 10.5% in series [10] and 98.9 ± 2.9% in [15]. Moreover, the activity at 10 µM in [2] was determined as 132 ± 12.7%; in series [3] it was 147 ± 12%; in series [10], 109 ± 2.6%; in [15] it was 216 ± 13.7%. In addition, the “FRAP (Trolox equivalent per μM)” value in series [8] was 0.56 Trolox equivalent per μM. For the same compound, the “FRAP (curcumin equivalent per μM)” value in [8] is reported as 0.54 curcumin equivalent per μM. Also, the “antioxidant activity in words, FRAP” value in series [8] is reported as “comparable to ascorbic acid”. In series [14], the solubility at 90 min worked out at 20.9 ± 1.7 µM (≈ 6.51 µg/mL). The compound further yielded a solubility at 24 h in series [14] of 18.3 ± 0.4 µM (≈ 5.7 µg/mL).
